Measurements published in ChEMBL document CHEMBL4118021, “Studies of TAK1-centered polypharmacology with novel covalent TAK1 inhibitors” (Bioorg Med Chem, 2017).
Calls of active or inactive are those of the source. The rule behind the calls is not given here.

Assays:
[1] = target: Dual specificity mitogen-activated protein kinase kinase 1 (Homo sapiens) (UniProt Q02750); assay: Inhibition of full length human MEK1 (1 to 393 residues) expressed in mammalian expression system assessed as enzyme activity at 1 uM by KINOMEScan assay relative to control; design: scale not given: the % may be the effect or the level left
In short: (§1)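 In vitro ATP-site competition binding assay (KinomeScan) across a panel of 456 kinases. Compound was tested at 1 and 10 μM. The read-out is the binding inhibition score relative to control.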

[2] = Increase in secretion of basic-FGF in poly(I:C) activated RA patient-derived synovial fibroblasts at 0.6 to 3 uM preincubated for 3 hrs followed by poly(I:C) stimulation measured after 18 hrs by sandwich immunoassay; settings: human
In short: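 Primary human RA synovial fibroblasts (donor RA2159) seeded at 1000 viable cells/well, grown ~24 h at 37 °C/5% CO2, then starved overnight in basal medium and for a further ~4 h in basal medium with 0.1% BSA. Inhibitor or DMSO given 3 h before stimulation. Supernatants from two adjacent wells pooled as one replicate, biological duplicate. Luminex multiplex panels (48 analytes), diluted 1:3. Mock-supernatant background and spiked-ligand cross-reactivity controls included.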

[3] = target: BMP-2-inducible protein kinase (Homo sapiens) (UniProt Q9NSY1); assay: Inhibition of human BIKE (34 to 329 residues) expressed in bacterial expression system assessed as enzyme activity at 1 uM by KINOMEScan assay relative to control; design: scale not given: the % may be the effect or the level left; in short: as §1
[4] = target: Cyclin-dependent kinase-like 2 (Homo sapiens) (UniProt Q92772); assay: Inhibition of human CDKL2 (1 to 327 residues) expressed in bacterial expression system assessed as enzyme activity at 1 uM by KINOMEScan assay relative to control; design: scale not given: the % may be the effect or the level left; in short: as §1
[5] = target: Ras-related protein Rab-22A (Homo sapiens) (UniProt Q9UL26); assay: Binding affinity to RAB22A in human NCI-H358 cells at 1 uM by mass spectrometry based pull down assay; type: cell-based
[6] = target: Ras GTPase-activating-like protein IQGAP1 (Homo sapiens) (UniProt P46940); assay: Binding affinity to IQGAP1 in human NCI-H358 cells at 1 uM by mass spectrometry based pull down assay; type: cell-based
[7] = target: Protein NipSnap homolog 1 (Homo sapiens) (UniProt Q9BPW8); assay: Binding affinity to NIPSNAP1 in human NCI-H23 cells at 1 uM by mass spectrometry based pull down assay; type: cell-based
[8] = target: Probable ATP-dependent RNA helicase DDX17 (Homo sapiens) (UniProt Q92841); assay: Binding affinity to DDX17 in human NCI-H23 cells at 1 uM by mass spectrometry based pull down assay; type: cell-based
[9] = target: MOB kinase activator 1B (Homo sapiens) (UniProt Q7L9L4); assay: Binding affinity to MOB1B in human NCI-H23 cells at 1 uM by mass spectrometry based pull down assay; type: cell-based
[10] = target: Dolichyl-diphosphooligosaccharide--protein glycosyltransferase subunit 1 (Homo sapiens) (UniProt P04843); assay: Binding affinity to RPN1 in human NCI-H23 cells at 1 uM by mass spectrometry based pull down assay; type: cell-based
[11] = target: Cytosolic iron-sulfur assembly component 2B (Homo sapiens) (UniProt Q9Y3D0); assay: Binding affinity to FAM96B in human NCI-H23 cells at 1 uM by mass spectrometry based pull down assay; type: cell-based
[12] = target: B-cell receptor-associated protein 31 (Homo sapiens) (UniProt P51572); assay: Binding affinity to BCAP31 in human NCI-H23 cells at 1 uM by mass spectrometry based pull down assay; type: cell-based
[13] = target: Protein LSM12 (Homo sapiens) (UniProt Q3MHD2); assay: Binding affinity to LSM12 in human NCI-H23 cells at 1 uM by mass spectrometry based pull down assay; type: cell-based
[14] = target: Protein transport protein Sec16A (Homo sapiens) (UniProt O15027); assay: Binding affinity to SEC16A in human NCI-H358 cells at 1 uM by mass spectrometry based pull down assay; type: cell-based
[15] = target: Alpha-2-HS-glycoprotein (Homo sapiens) (UniProt P02765); assay: Binding affinity to AHSG in human NCI-H23 cells at 1 uM by mass spectrometry based pull down assay; type: cell-based
In short: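 NCI-H23 or NCI-H358 cells were grown and lysed. Lysates were incubated overnight at 4 °C with 1 μM biotinylated covalent probe or DMSO, then pulled down on streptavidin beads. Proteins were run on polyacrylamide gels and stained with Coomassie. Bands were excised, digested and identified by mass spectrometry.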

[16] = target: Lysophosphatidylcholine acyltransferase 1 (Homo sapiens) (UniProt Q8NF37); assay: Binding affinity to LPCAT1 in human NCI-H358 cells at 1 uM by mass spectrometry based pull down assay; type: cell-based
[17] = target: YTH domain-containing family protein 2 (Homo sapiens) (UniProt Q9Y5A9); assay: Binding affinity to YTHDF2 in human NCI-H358 cells at 1 uM by mass spectrometry based pull down assay; type: cell-based
[18] = target: Leucine-rich PPR motif-containing protein, mitochondrial (Homo sapiens) (UniProt P42704); assay: Binding affinity to LRPPRC in human NCI-H358 cells at 1 uM by mass spectrometry based pull down assay; type: cell-based
[19] = target: Trifunctional purine biosynthetic protein adenosine-3 (Homo sapiens) (UniProt P22102); assay: Binding affinity to GART in human NCI-H23 cells at 1 uM by mass spectrometry based pull down assay; type: cell-based
[20] = target: UV radiation resistance-associated gene protein (Homo sapiens) (UniProt Q9P2Y5); assay: Binding affinity to UVRAG in human NCI-H23 cells at 1 uM by mass spectrometry based pull down assay; type: cell-based

Chain of Trifunctional purine biosynthetic protein adenosine-3 (Homo sapiens) (P22102 whole entry): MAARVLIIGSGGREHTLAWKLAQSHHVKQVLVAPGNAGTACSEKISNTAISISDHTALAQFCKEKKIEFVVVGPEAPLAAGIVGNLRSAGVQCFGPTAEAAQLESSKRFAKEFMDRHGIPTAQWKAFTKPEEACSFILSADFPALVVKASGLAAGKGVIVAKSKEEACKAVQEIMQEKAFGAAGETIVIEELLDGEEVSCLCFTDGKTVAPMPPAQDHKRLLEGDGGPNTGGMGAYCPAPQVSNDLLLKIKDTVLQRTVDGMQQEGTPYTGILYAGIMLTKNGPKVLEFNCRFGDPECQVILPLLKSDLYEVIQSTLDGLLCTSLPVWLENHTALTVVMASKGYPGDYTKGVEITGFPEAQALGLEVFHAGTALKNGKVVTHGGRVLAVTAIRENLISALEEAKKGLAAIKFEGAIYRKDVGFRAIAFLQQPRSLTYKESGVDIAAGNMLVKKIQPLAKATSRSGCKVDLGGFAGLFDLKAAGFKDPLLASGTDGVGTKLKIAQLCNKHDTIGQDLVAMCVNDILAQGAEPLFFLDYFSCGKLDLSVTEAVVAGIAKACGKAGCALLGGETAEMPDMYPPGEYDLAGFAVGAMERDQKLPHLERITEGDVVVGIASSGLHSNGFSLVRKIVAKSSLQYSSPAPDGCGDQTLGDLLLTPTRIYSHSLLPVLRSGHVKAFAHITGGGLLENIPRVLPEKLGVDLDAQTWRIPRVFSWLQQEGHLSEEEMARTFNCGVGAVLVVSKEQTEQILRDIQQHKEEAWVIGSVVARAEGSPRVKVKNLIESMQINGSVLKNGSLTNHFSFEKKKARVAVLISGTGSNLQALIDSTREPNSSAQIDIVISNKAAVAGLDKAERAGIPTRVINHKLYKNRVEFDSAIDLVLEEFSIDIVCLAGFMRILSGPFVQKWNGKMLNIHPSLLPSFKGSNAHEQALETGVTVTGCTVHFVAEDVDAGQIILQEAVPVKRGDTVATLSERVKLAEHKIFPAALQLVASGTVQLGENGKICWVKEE
Chain of B-cell receptor-associated protein 31 (Homo sapiens) (P51572 whole entry): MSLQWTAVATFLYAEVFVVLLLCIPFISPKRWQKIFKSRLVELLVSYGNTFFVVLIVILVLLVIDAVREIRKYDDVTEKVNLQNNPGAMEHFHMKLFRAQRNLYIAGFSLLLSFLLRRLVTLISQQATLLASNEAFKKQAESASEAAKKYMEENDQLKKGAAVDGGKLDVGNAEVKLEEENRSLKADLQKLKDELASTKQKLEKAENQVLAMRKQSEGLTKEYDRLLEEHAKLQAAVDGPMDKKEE
Chain of Ras GTPase-activating-like protein IQGAP1 (Homo sapiens) (P46940 whole entry): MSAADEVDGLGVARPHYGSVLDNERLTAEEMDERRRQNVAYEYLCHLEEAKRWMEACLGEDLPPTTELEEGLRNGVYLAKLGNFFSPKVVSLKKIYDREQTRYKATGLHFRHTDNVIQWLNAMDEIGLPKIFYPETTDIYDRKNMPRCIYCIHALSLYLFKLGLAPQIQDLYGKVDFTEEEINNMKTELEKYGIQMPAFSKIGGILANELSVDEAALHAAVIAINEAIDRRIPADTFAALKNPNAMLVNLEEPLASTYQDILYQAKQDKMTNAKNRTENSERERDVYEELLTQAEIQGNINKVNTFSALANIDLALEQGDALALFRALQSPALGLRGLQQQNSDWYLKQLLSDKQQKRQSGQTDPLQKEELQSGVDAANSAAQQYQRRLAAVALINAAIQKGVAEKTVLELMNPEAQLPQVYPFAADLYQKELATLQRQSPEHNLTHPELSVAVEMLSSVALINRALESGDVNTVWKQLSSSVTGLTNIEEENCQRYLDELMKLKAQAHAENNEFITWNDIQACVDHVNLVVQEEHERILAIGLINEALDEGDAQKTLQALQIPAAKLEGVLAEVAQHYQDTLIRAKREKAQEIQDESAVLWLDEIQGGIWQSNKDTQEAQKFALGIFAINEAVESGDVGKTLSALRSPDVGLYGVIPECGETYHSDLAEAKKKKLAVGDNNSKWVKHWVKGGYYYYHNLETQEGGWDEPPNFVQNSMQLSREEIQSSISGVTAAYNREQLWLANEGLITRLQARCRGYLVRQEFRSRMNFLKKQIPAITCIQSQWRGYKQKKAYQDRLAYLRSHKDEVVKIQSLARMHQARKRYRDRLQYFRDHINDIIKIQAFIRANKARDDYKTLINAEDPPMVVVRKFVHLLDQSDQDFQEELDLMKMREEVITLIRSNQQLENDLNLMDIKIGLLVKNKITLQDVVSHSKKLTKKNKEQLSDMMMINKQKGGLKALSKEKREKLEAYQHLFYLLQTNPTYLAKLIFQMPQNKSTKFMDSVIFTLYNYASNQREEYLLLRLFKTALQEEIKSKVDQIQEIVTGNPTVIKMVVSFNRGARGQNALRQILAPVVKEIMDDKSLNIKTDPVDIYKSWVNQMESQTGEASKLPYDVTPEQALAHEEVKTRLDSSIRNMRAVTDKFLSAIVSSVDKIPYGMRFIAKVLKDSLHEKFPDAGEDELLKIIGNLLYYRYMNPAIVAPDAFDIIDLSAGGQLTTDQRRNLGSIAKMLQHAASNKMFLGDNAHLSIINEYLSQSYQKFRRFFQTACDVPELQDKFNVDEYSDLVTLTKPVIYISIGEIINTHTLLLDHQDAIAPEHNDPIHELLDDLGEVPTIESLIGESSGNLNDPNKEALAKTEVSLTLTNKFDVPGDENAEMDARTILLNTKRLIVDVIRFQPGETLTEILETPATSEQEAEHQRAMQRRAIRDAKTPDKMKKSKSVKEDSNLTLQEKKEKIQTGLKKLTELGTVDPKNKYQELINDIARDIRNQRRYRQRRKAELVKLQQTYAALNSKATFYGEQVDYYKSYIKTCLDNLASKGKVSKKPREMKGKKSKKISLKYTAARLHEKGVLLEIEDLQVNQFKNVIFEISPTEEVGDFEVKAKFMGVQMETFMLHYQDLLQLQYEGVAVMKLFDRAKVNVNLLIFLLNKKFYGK
Chain of Alpha-2-HS-glycoprotein (Homo sapiens) (P02765 whole entry): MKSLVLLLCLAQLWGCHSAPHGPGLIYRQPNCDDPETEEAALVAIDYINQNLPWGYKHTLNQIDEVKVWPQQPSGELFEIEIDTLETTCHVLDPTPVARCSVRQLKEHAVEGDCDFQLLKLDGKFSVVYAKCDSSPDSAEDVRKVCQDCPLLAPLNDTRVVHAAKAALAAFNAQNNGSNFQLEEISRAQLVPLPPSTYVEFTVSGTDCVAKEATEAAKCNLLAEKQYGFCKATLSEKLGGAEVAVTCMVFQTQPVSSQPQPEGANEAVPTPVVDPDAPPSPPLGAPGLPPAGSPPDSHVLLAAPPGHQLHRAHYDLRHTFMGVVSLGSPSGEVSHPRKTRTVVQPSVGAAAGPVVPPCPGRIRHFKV
Chain of Cyclin-dependent kinase-like 2 (Homo sapiens) (Q92772 whole entry, the tested form may be a part): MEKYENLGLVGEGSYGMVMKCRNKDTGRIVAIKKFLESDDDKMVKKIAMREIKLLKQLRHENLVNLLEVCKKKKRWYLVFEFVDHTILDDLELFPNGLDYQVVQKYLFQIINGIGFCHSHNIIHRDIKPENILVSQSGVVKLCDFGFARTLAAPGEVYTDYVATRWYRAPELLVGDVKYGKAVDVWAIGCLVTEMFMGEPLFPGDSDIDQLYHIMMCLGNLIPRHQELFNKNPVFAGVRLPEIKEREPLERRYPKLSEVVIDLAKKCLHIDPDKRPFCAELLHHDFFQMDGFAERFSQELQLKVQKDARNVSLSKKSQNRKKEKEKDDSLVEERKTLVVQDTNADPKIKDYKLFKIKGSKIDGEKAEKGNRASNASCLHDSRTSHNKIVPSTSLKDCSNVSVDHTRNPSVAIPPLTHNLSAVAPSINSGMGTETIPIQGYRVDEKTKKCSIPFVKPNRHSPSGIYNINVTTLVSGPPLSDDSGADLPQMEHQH
Chain of Ras-related protein Rab-22A (Homo sapiens) (Q9UL26 whole entry): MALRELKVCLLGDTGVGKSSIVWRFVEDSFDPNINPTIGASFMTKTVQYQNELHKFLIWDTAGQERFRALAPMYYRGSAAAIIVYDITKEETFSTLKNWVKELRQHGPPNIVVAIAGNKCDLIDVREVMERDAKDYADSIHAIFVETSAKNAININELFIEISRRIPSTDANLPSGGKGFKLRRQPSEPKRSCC
Chain of Dolichyl-diphosphooligosaccharide--protein glycosyltransferase subunit 1 (Homo sapiens) (P04843 whole entry): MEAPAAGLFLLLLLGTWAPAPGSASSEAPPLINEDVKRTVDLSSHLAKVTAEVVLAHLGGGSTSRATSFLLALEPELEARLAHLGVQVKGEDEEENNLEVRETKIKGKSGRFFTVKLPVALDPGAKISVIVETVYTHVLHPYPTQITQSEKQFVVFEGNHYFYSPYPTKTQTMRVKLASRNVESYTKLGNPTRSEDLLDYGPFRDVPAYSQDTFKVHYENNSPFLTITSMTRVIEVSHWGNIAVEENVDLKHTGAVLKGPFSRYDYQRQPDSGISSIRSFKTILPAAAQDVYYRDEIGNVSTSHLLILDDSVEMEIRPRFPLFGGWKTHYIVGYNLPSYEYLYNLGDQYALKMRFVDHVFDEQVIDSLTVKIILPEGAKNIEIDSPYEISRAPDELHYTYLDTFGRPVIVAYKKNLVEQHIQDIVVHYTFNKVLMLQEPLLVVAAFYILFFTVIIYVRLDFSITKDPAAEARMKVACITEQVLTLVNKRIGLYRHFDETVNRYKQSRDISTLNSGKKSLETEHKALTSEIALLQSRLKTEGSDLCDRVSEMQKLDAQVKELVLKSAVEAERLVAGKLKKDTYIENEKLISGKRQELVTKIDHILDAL
Chain of Protein NipSnap homolog 1 (Homo sapiens) (Q9BPW8 whole entry): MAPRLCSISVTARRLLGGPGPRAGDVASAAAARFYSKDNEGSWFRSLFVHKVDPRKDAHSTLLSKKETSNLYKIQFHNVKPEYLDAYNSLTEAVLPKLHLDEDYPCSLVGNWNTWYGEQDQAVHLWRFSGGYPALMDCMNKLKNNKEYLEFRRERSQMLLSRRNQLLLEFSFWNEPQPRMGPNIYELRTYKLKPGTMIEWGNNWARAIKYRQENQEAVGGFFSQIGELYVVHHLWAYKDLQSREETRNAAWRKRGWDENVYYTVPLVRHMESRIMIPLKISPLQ
Chain of Cytosolic iron-sulfur assembly component 2B (Homo sapiens) (Q9Y3D0 whole entry): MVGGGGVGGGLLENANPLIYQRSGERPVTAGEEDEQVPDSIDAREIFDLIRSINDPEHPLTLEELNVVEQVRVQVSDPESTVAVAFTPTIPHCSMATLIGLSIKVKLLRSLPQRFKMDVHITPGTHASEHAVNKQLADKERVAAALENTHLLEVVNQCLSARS

Row | SMILES | Activity [1] [%] | Activity [2] | Activity [3] [%] | Activity [4] [%] | Activity [5] | Activity [6] | Activity [7] | Activity [8] | Activity [9] | Activity [10] | Activity [11] | Activity [12] | Activity [13] | Activity [14] | Activity [15] | Activity [16] | Activity [17] | Activity [18] | Activity [19] | Activity [20]
1 | COc1cc(O)c2c(c1)/C=C/C[C@H](O)[C@H](O)C(=O)/C=C\C[C@H](C)OC2=O | 0.65 | Non-Toxic | 68 | 76 | – | – | – | – | – | – | – | – | – | – | – | – | – | – | – | –
2 | C=CC(=O)Nc1ccccc1Nc1nc(Nc2ccc(N3CCN(CCOCCOCCOCCNC(=O)CCCC[C@@H]4SC[C@@H]5NC(=O)N[C@@H]54)CC3)cc2)ncc1Cl | – | – | – | – | Active | Active | Active | Active | Active | Active | Active | Active | Active | Active | Active | Active | Active | Active | Active | Active
